Bioassay records as filed in PubChem BioAssay.
An excerpt weighted towards active compounds, which were near 2.3% of everything screened.
TRPC6 act: mouse TRPC6 channel activators, primary screen, cell-based, HEK293, membrane potential dye; HEK293-TRPC6 membrane potential dye fluorescence; active compounds read high; actives 0.13% (n = 310,000); B-score at 10 µM; AID 2550, 2010; Short transient receptor potential channel 6 (Mus musculus), Q61143;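 active = B-score of the integrated fluorescence ratio above library mean plus 3 SD, and starting fluorescence ratio within library mean plus 5 SD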;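 note: higher score means more depolarization so channel activation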
TRPC4 agonist: activators of mouse TRPC4 channel, primary screen, Fluo4 calcium, HEK293 TRPC4beta/mu-opioid cells | Short transient receptor potential channel 4 (Mus musculus), Q9QUQ5 | Fluo4 calcium fluorescence; active compounds read high | B-score at 10 µM | actives 0.49% (n = 310,000);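 active = B-score above 5 SD of library B-scores, and initial fluorescence ratio not above library mean plus 5 SD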;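 note: positive B-score marks a calcium rise read as TRPC4 activation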
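Technique: kinetic Fluo4 calcium fluorescence; Test system: TRPC4beta and mu-opioid receptor HEK293 stable cells; Measure: B-scored integrated calcium fluorescence ratio; Benchmarks: low control buffer alone, high control maximal DAMGO; Schedule: 45 min room-temperature Fluo4 loading, 110 s read.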
TRPC4 PAM: positive allosteric modulators of TRPC4, primary screen, cell-based, mouse TRPC4beta, HEK293 mu-opioid, Fluo-4 calcium; B-score at 10 µM; DAMGO EC20, Fluo-4 Ca2+ flux; active compounds read high; AID 2227, 2009; actives 0.42% (n = 310,000);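 active = B-score of calcium response area above 5 SD of library B-scores, with initial fluorescence ratio within 5 SD of library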;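 note: B-score of integrated fluorescence ratio over time as area under calcium response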
TRPC6 inh: mouse TRPC6 channel inhibitors, primary screen, cell-based, HEK293, membrane potential dye. ACh-evoked depolarization; active compounds read low. actives 1.1% (n = 310,000). B-score at 10 µM. Short transient receptor potential channel 6 (Mus musculus), Q61143;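 active = B-score under library mean minus 3 SD, initial fluorescence not abnormally high, positive integrated signal ratio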;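 note: B-score derived from integrated fluorescence ratio over the kinetic read; more negative B-score means stronger inhibition of depolarization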
TRPC4 block: inhibitors of mouse TRPC4 channel, primary screen, Fluo4 calcium, HEK293 TRPC4beta/mu-opioid cells; Short transient receptor potential channel 4 (Mus musculus), Q9QUQ5; DAMGO-evoked Fluo4 calcium flux; active compounds read low; actives 0.39% (n = 300,000); B-score at 10 µM;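 active = B-score over 3 SD under the library average, no early fluorescence shift, positive overall ratio signal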
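System: stable TRPC4beta/mu-opioid receptor HEK293 cells; Dosing: single-point compound dosing; Measured by: Fluo4 Ca2+ flux fluorescence; Read-out basis: per-well B score of integrated baseline-normalized Fluo4 ratio.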
TRPC4 spec 2: mouse TRPC4 off-target activity of TRPC6 inhibitors, second screen. shares compounds with TRPC6 inh. HEK293 TRPC4/MOR, membrane potential dye fluorescence; channel activated by saturating DAMGO dose. inhibition, % at 10 µM. actives 42% (n = 920);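 active = compounds whose fluorescence signal differed from control wells by over 3 SD, either direction, in both duplicate plates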
TRPC4 spec: mouse TRPC4 modulation by TRPC6 hits, confirmation, selectivity assay for TRPC6 inhibitor project, cell-based, HEK293 TRPC4/mu-opioid, membrane potential dye | activity change, negative = inhibition, % at 10 µM | membrane potential fluorescence | shares compounds with TRPC6 inh | actives 61% (n = 920);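 active = rise or fall in signal beyond 3 SD of buffer-only wells in both replicate plates, either sign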;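 note: integrated kinetic ratio of fluorescence range over baseline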
HEK293 MPD ctr 2-1: nonspecific membrane potential effects, parental HEK293, confirmation, counter-screen for TRPC6 inhibitor project, cell-based, second counter screen. shares compounds with TRPC6 inh. parental HEK293 membrane potential dye fluorescence; maximal acetylcholine challenge after compound addition. actives 31% (n = 920). AID 2779, 2010. signal change vs control, % at 10 µM;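 active = membrane potential signal moving either way by over 3 SD of the maximum-effect control, in both duplicate plates, meaning non-specific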
HEK293 MPD ctr-1: membrane potential modulation in parental HEK293, confirmation, counter-screen for TRPC6 inhibitor project, cell-based. shares compounds with TRPC6 inh. parental HEK293 membrane potential dye fluorescence. membrane potential signal change, % at 10 µM. actives 60% (n = 920). AID 2780, 2010;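 active = membrane potential signal shifting up or down by more than 3 SD of buffer-only wells, on both duplicate plates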
HEK293 MPD ctr-2: parental HEK293 membrane potential modulation, confirmation, counter-screen for TRPC6 modulator project, cell-based | membrane potential signal change, % at 10 µM | actives 51% (n = 2,400) | shares compounds with TRPC6 inh | AID 488924, 2010 | membrane potential dye fluorescence;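 active = membrane potential signal moves up or down beyond 5 SD from buffer-only wells, on both duplicate plates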
HEK293 MPD ctr 2-2: parental HEK293 nonspecific activity of TRPC6 modulators, second screen | shares compounds with TRPC6 inh | membrane potential dye fluorescence; after compound, maximal acetylcholine stimulation | actives 14% (n = 2,400) | inhibition, % at 10 µM;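 active = membrane potential signal drops by more than 5 SD from the mean control signal, in both duplicate plates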;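 note: plate controls were acetylcholine ECmax control wells for no effect and buffer only wells for full effect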
TRPC4/MOR mod: TRPC4 modulation by TRPC6 hit compounds, confirmation, selectivity assay for TRPC6 modulator project, cell-based, HEK293 TRPC4/mu-opioid, membrane potential dye, mouse; shares compounds with TRPC6 inh; membrane potential fluorescence; percent change from control (negative = decrease, positive = increase), % at 10 µM; actives 69% (n = 2,400); AID 488927, 2010;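 active = membrane potential signal moved up or down beyond 5 SD of buffer control wells, in both duplicate plates, actives on both sides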;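 note: plate controls were assay buffer wells for no effect and DAMGO maximal-effect wells for full effect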
TRPC4/MOR inh 2: mouse TRPC4 off-target activity of TRPC6 modulators, second screen | shares compounds with TRPC6 inh | HEK293 TRPC4/mu-opioid, membrane potential dye fluorescence; stimulated with maximal-effect DAMGO | inhibition, % at 10 µM | actives 55% (n = 2,400);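 active = drop in membrane potential signal beyond 5 SD of the control wells in both duplicate plates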;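 note: TRPC4 counter screen for TRPC6 hits run under conditions tuned for TRPC6 not TRPC4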
TRPC6 inh conf: mouse TRPC6 channel inhibitors, confirmation, HEK293 cells, membrane potential dye, duplicate; actives 43% (n = 3,300); inhibition, % at 10 µM; ACh-evoked depolarization; shares compounds with TRPC6 inh;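 active = fluorescence ratio falls more than 5 SD below the full-stimulation control mean, in both duplicate runs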;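 note: integrated fluorescence ratio of peak minus minimum over baseline after agonist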
TRPC6 act confirm: mouse TRPC6 channel activators, confirmation, HEK293 cells, membrane potential dye, duplicate. actives 11% (n = 2,800). AID 488961, 2010. HEK293-TRPC6 membrane potential dye fluorescence, FDSS. shares compounds with TRPC6 inh. activation, % at 10 µM;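 active = ratio signal rise beyond 5 SD above unstimulated control wells' mean, seen in both duplicate runs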;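 note: plate controls were buffer EC0 wells for no effect and acetylcholine ECmax response for full effect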
Numbers without * were called inactive; i = inactive; . = not tested or not shown.

SMILES	TRPC6 act	TRPC4 agonist	TRPC4 PAM	TRPC6 inh	TRPC4 block	TRPC4 spec 2	TRPC4 spec	HEK293 MPD ctr 2-1	HEK293 MPD ctr-1	TRPC6 inh conf	TRPC6 act confirm	others
C#CC[N+]1(C)[C@@H]2CC(OC(=O)C(CO)c3ccccc3)C[C@H]1C(O)C2 (stereo partly drawn)	i	i	i	-9.94*	i	i	i	1.5%*	i	87.4%*	i
CN1CCN(CCC(C#N)(c2ccccc2)c2ccccc2)CC1	i	i	i	-7.24*	i	i	2.6%*	15.0%*	7.2%*	i	.
C[N+]1(C)C2CCC1CC(OC(=O)C(CO)c1ccccc1)C2 (stereo not drawn)	i	i	i	-8.46*	i	i	i	-31.5%*	i	101.7%*	i
CN1CCN(Cc2ccc3ccccc3c2)CC1	i	i	i	i	i	.	.	.	.	.	.
Clc1cccc(N2CCNCC2)c1Cl	i	i	i	-8.96*	i	72.5%*	-0.4%*	i	1.9%*	55.5%*	i
O=[N+]([O-])c1ccccc1CNCCc1c[nH]c2ccccc12	i	i	i	-5.55*	i	.	.	.	.	i	i	HEK293 MPD ctr-2=i;HEK293 MPD ctr 2-2=i;TRPC4/MOR mod=i;TRPC4/MOR inh 2=42.5%*
CC1(C)CN(S(=O)(=O)OCC(Cl)(Cl)Cl)C(=O)N1	i	i	i	i	i	.	.	.	.	.	.
c1ccc2c(N3CCNCC3)cccc2c1	i	i	i	i	i	.	.	.	.	.	.
COCCN(C(=O)COC(=O)Cc1ccccc1)c1c(N)n(Cc2ccccc2)c(=O)[nH]c1=O	i	i	i	i	i	.	.	.	.	.	.
C[N+]12CCC(CC1)C(C(O)(c1cccc(Cl)c1)c1cccc(Cl)c1)C2 (stereo not drawn)	i	i	i	i	i	.	.	.	.	.	.
C[N+]1(C)C2CCC1CC(OC(=O)c1ccccc1)C2 (stereo not drawn)	i	i	i	i	i	.	.	.	.	.	.
CC(C)(O)[C@H]1O[C@H]2CC[C@@]3(C)[C@@](O)(CC[C@H]4Cc5c([nH]c6ccccc56)[C@@]43C)C2=CC1=O	i	i	i	i	i	.	.	.	.	.	.
CN1[C@@H]2CC[C@H]1CC(OC(=O)C(CO)c1ccccc1)C2 (stereo partly drawn)	i	i	i	-6.94*	i	i	i	-17.5%*	i	101.0%*	i
C[N+]12CCC(CC1)C(OC(=O)C(O)(c1ccccc1)c1ccccc1)C2 (stereo not drawn)	i	i	i	-8.82*	i	i	i	8.0%*	i	80.9%*	i
CCC(CO)(C(=O)OC1C[N+]2(C)CCC1CC2)c1ccccc1 (stereo not drawn)	i	i	i	-11.5*	i	i	i	-30.5%*	i	97.2%*	i
